The nature of assay [1]: Inhibition of sheep brain tubulin assembly by UV-spectrophotometry. Details: species or system Ovis aries. An outline of the steps: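 Microtubule assembly run at 3 mg/mL tubulin; IC50 defined as the concentration inhibiting the rate of assembly by 50%.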
Assay [2] concerns MCF7. Nature of the assay: Antiproliferative activity against human MCF7 cells after 72 hrs. It is filed as functional, cell-based. Particulars: MCF7, 72 h. An outline of the steps: (§1)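 Cells exposed to compound for 72 h; IC50 taken as the concentration giving 50% inhibition of cell proliferation.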
Assay [3] is described as follows: Antiproliferative activity against human U87 cells after 72 hrs. It counts as functional, cell-based, U-87MG ATCC. Particulars: U-87 MG. An outline of the steps:
as §1

In assay [4] the test system is K562. Description: Antiproliferative activity against human K562 cells after 72 hrs. It counts as functional, cell-based. Particulars: K562, 72 h. In outline: as §1
Assay [5] deals with HCT-116. Description: Antiproliferative activity against human HCT116 cells after 72 hrs. It counts as functional, cell-based. The following applies: HCT-116, 72 h. An outline of the steps:
as §1

In assay [1], `CC[C@H](C)[C@H](NC(=O)[C@@H]1CCCN1C(=O)[C@H]1NC(=O)[C@H](C(C)C)NC(=O)[C@@H](NC)[C@@H](O)c2cc(Cl)c(O)c(c2)O[C@]1(C)CC)C(=O)NC(CC(=O)O)C(=O)O` (mixture of isomers) returned an IC50 of 400 nM.
Consider `CC[C@]1(O)C[C@@H]2CN(CCc3c([nH]c4ccccc34)[C@@](C(=O)OC)(c3cc4c(cc3OC)N(C)[C@H]3[C@@](O)(C(=O)OC)[C@H](OC(C)=O)[C@]5(CC)C=CCN6CC[C@]43[C@@H]65)C2)C1` [VINBLASTINE], for which the IC50 in assay [2] was 0.7 nM; in assay [3], 1 nM; in assay [1], 2100 nM; in assay [4] it was 2.7 nM.
Turning to `CCC1=C[C@@H]2CN(C1)C[C@H](CN1CCC[C@H]1C(=O)N[C@H](C(=O)OC)[C@@H](C)CC)Cc1c([nH]c3ccccc13)[C@@](C(=O)OC)(c1cc3c(cc1OC)N(C)[C@H]1[C@@](O)(C(=O)OC)[C@H](OC(C)=O)[C@]4(CC)C=CCN5CC[C@]31[C@@H]54)C2`, the 50% inhibitory concentration (IC50) in assay [2] came out at 800 nM; in assay [3], 400 nM; in assay [1], 2700 nM; in assay [5], 1000 nM; in assay [4] it was 250 nM.
As to `CCC1=C[C@@H]2CN(C1)Cc1c([nH]c3ccccc13)[C@@](C(=O)OC)(c1cc3c(cc1OC)N(C)[C@H]1[C@@](O)(C(=O)OC)[C@H](OC(C)=O)[C@]4(CC)C=CCN5CC[C@]31[C@@H]54)C2` [VINORELBINE], the IC50 in assay [2] stood at 4 nM; in assay [3] it was 2 nM; in assay [1], 600 nM; in assay [4] it was 3.5 nM.
Regarding `CCC1=C[C@@H]2CN(C1)C[C@H](CN1CCC[C@H]1C(=O)OC)Cc1c([nH]c3ccccc13)[C@@](C(=O)OC)(c1cc3c(cc1OC)N(C)[C@H]1[C@@](O)(C(=O)OC)[C@H](OC(C)=O)[C@]4(CC)C=CCN5CC[C@]31[C@@H]54)C2`, the IC50 in assay [2] amounted to 230 nM; in assay [3] it was 25 nM; in assay [1], 1000 nM; in assay [5] it was 700 nM; in assay [4], 120 nM.
`C=C(C)[C@@H]1NC(=O)[C@@H](NC)[C@@H](O)c2cc(Cl)c(O)c(c2)O[C@](C)(CC)[C@@H](C(=O)N2CC=C[C@H]2C(=O)N/C(C(=O)N/C(=C/C(=O)O)C(=O)O)=C(\C)CC)NC1=O` [PHOMOPSIN A] returned an IC50 in assay [1] of 560 nM. This lies in the sub-micromolar range.

As a reminder, the IC50 is the concentration needed to halve the response being measured. A high value points to weaker potency in that assay.

These data come from ChEMBL document CHEMBL3286386, “One-pot synthesis of vinca alkaloids-phomopsin hybrids” (J Med Chem, 2014).
